# Data as given in ChEMBL document CHEMBL4308847, “Discovery, Structure-Activity Relationship, and Biological Characterization of a Novel Series of 6-((1 H-Pyrazolo[4,3- b]pyridin-3-yl)amino)-benzo[ d]isothiazole-3-carboxamides as Positive Allosteric Modulators of the Metabotropic Glutamate Receptor 4 (mGlu4)” (J Med Chem, 2018).
# Columns and labels:
# [1] = biological target: Metabotropic glutamate receptor 4 (Rattus norvegicus, UniProt P31423); experiment: (§1) Positive allosteric modulation of rat mGlu4 receptor expressed in HEK cells co-expressing GIRK1/2 assessed as increase in glutamate-induced thallium flux preincubated for 140 secs followed by glutamate addition and measured after 2.5 mins by FluoZin-2-AM dye based fluorescence assay; type: cell-based
# Metabotropic glutamate receptor 4 (Rattus norvegicus, UniProt P31423), sequence (P31423 whole entry): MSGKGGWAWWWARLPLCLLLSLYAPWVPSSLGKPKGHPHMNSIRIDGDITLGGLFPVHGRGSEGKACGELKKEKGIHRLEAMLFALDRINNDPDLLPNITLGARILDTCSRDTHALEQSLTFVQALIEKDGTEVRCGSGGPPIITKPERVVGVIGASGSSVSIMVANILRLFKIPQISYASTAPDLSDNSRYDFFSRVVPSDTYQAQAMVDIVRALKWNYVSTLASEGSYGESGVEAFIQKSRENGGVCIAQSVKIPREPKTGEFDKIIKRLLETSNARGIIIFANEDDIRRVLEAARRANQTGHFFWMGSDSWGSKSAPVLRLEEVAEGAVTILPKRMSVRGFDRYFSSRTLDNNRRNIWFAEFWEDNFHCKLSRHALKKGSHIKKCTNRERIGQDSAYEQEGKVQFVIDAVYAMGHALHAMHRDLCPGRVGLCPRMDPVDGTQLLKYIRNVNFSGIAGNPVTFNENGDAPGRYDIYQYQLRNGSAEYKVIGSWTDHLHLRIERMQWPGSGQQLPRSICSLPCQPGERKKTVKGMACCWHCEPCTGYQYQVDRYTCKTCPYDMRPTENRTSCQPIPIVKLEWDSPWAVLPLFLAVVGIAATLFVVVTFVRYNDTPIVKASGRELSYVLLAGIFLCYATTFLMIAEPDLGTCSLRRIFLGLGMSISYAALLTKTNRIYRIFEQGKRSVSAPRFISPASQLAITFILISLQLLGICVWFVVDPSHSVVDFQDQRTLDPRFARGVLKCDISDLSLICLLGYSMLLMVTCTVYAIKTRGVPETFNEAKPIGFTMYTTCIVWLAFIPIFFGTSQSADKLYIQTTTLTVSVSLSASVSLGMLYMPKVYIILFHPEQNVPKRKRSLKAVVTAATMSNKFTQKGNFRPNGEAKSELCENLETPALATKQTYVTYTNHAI
# Procedure, shortened: (§2)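 HEK cells co-expressing rat mGlu4 and GIRK1/2 were loaded for 1 h at room temperature with FluoZin-2 AM (330 nM final) in HBSS/20 mM HEPES pH 7.4. Compound was incubated 140 s, then thallium buffer with or without agonist was added. Reading continued for 2.5 min at room temperature. Potency was fitted by four-parameter logistic.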
# Cytochrome P450 1A2 = biological target: T1, Cytochrome P450 1A2 (Homo sapiens, UniProt P05177); experiment: Inhibition of CYP1A2 in human liver microsomes using phenacetin as substrate preincubated for 15 mins followed by substrate addition and measured after 8 mins by LC-MS/MS analysis; type: ADME
# T1 sequence (P05177 whole entry): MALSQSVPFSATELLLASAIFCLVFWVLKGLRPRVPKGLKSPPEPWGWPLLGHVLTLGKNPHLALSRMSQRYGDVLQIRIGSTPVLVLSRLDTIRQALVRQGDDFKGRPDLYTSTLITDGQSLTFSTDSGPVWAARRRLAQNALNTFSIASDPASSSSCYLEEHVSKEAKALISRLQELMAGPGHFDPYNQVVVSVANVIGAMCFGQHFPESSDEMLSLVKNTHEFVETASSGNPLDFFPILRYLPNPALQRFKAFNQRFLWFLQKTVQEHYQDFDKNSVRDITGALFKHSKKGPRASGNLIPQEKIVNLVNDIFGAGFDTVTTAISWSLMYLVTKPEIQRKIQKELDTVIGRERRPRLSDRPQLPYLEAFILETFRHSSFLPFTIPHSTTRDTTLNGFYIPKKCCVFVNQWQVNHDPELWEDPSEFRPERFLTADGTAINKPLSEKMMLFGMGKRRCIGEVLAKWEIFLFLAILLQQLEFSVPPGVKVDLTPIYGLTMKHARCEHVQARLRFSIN
# Procedure, shortened: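 IC50 for CYP1A2 inhibition determined in human liver microsomes using specific probe substrate-metabolite pairs.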
# [2] = Fraction unbound in human plasma after 4 hrs by equilibrium dialysis method; type: ADME, cell-free
# [3] = Fraction unbound in rat plasma after 4 hrs by equilibrium dialysis method; type: ADME, cell-free
# [4] = biological target: T2, Metabotropic glutamate receptor 4 (Homo sapiens, UniProt Q14833); experiment: (§3) Positive allosteric modulation of human mGlu4 receptor expressed in CHO cells co-expressing Gqi5 assessed as increase in glutamate-induced calcium mobilization preincubated for 142 secs followed by EC20 glutamate addition and measured after 147 secs by Fluo-4-AM dye based fluorescence assay relative to control; type: functional, cell-based
# T2 sequence (Q14833 whole entry): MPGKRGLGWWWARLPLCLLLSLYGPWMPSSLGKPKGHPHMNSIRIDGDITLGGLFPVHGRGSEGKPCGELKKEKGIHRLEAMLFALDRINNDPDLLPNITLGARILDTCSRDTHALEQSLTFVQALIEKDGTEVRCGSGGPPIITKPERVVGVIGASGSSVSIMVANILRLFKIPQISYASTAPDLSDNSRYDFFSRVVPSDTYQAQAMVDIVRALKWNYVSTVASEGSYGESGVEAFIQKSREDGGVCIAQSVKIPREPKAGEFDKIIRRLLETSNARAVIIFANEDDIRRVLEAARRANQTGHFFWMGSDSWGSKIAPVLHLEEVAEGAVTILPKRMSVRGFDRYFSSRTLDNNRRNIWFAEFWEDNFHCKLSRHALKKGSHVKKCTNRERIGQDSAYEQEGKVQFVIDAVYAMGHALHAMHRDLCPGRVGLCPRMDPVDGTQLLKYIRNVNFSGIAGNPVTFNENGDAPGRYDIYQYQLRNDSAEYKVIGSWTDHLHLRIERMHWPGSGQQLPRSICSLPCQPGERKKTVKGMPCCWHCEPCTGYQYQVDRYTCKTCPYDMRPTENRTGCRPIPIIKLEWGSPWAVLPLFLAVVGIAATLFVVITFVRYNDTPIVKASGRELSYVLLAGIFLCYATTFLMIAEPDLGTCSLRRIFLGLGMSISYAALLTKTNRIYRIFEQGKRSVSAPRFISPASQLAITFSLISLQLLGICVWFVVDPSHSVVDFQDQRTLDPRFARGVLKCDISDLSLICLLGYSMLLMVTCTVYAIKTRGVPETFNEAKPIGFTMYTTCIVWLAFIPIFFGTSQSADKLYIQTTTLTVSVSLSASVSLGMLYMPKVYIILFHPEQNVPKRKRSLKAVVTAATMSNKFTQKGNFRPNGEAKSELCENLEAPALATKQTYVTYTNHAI
# Procedure, shortened: (§4)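 CHO cells expressing human mGlu4 and Gqi5, plated at 30,000 cells/well and grown overnight at 37 °C, 5% CO2. Cells were loaded with 1 μM Fluo-4 AM for 45 min at 37 °C in HBSS/20 mM HEPES/2.5 mM probenecid. Compounds were run as 10-point, 1:3 dilution series. After 142 s, EC20 glutamate was added; 147 s later, EC80 glutamate. Fluorescence was normalized to the maximal glutamate response. EC50 and %Glu Max were fitted by four-parameter logistic, with maximum normalized to PHCCC.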
# [5] = Intrinsic clearance in rat liver microsomes at 1 uM preincubated for 5 mins followed by NADPH addition measured up to 45 mins by LC-MS/MS analysis; type: ADME, Microsome; conditions: read-out: CLH
# Procedure, shortened: (§5)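 Intrinsic and predicted hepatic clearance derived from liver microsome incubations.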
# [6] = biological target: Metabotropic glutamate receptor 4 (Rattus norvegicus) (UniProt P31423); experiment: as §1, with “assay relative to control” for “assay”; type: cell-based; procedure, shortened: as §2
# Metabotropic glutamate receptor 4 (Rattus norvegicus), sequence (P31423 whole entry): as the sequence (P31423 whole entry) above
# [7] = Intrinsic clearance in human liver microsomes at 1 uM preincubated for 5 mins followed by NADPH addition measured up to 45 mins by LC-MS/MS analysis; type: ADME, Microsome; conditions: read-out: CLH; procedure, shortened: as §5
# [8] = biological target: T2, Metabotropic glutamate receptor 4; experiment: as §3, with “subsequent EC80 glutamate addition” for “measured”, “assay” for “assay relative to control”; type: functional, cell-based; procedure, shortened: as §4
# [9] = Clearance in rat administered as iv cassette dose; type: ADME, organism-based; conditions: in vivo
# Procedure, shortened: (§6)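 IV cassette in male Sprague-Dawley rats (~300 g, n = 1 per experiment), cannulated in carotid artery and jugular vein and acclimated about one week. Plasma clearance, Vss, t1/2 and MRT were derived.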
# [10] = Half life in rat administered as iv cassette dose; type: ADME, organism-based; conditions: in vivo; procedure, shortened: as §6
Compound,EC50 [1],IC50 (Cytochrome P450 1A2),fraction unbound at 4 h [2],fraction unbound at 4 h [3],%max [4],CLint scaled at 1 µM [5],%max [6],CLint scaled at 1 µM [7],EC50 [8],Fu ([2]; 4 h),Fu ([3]; 4 h),clearance [9],half-life [10]
CC(=O)N1CCC(c2nsc3cc(Nc4n[nH]c5cccnc45)ccc23)CC1,166 nM,21700 nM,0.042,0.039,79%,21 mL/min/kg,98.9%,15.8 mL/min/kg,–,–,–,–,–
c1cnc2c(Nc3ccc4c(C5CC5)nsc4c3)n[nH]c2c1,–,400 nM,0.009,0.014,76%,176 mL/min/kg,–,28.9 mL/min/kg,81 nM,–,–,–,–
O=C(C1CC1)N1CCC(c2nsc3cc(Nc4n[nH]c5cccnc45)ccc23)CC1,–,–,–,–,111%,–,–,–,–,–,–,–,–
CC(C)(C)Cc1nsc2cc(Nc3n[nH]c4nccnc34)cnc12,158 nM,> 30000 nM,0.013,0.011,54%,189 mL/min/kg,112%,40.2 mL/min/kg,105 nM,–,–,–,–
CC(C)(O)c1nsc2cc(Nc3n[nH]c4cccnc34)ccc12,–,–,–,–,98%,–,–,–,1050 nM,–,–,–,–
FC(F)(F)c1nsc2cc(Nc3n[nH]c4ncccc34)ccc12,–,–,–,–,50%,–,–,–,794 nM,–,–,–,–
FC1(F)CCN(Cc2nsc3cc(Nc4n[nH]c5cccnc45)cnc23)CC1,–,> 30000 nM,–,–,84%,1080 mL/min/kg,–,27.5 mL/min/kg,–,Nd(Unstable),Nd(Unstable),–,–
Cc1noc2ccc(Nc3n[nH]c4cccnc34)cc12,95.5 nM,< 100 nM,0.062,0.058,91%,31.8 mL/min/kg,105%,14.8 mL/min/kg,75.9 nM,–,–,–,–
CCC(CC)c1noc2cc(Nc3n[nH]c4nccnc34)ccc12,–,–,–,–,106%,–,–,–,98 nM,–,–,–,–
CC(C)(C)Cc1nsc2cc(Nc3n[nH]c4ncccc34)ccc12,–,–,–,–,74%,–,–,–,759 nM,–,–,–,–
CCCC(C)c1noc2cc(Nc3n[nH]c4cccnc34)ccc12 (stereo not given),–,–,–,–,92%,–,–,–,117 nM,–,–,–,–
Cc1noc2cc(Nc3n[nH]c4cccnc34)ccc12,–,–,–,–,86%,–,–,–,1860 nM,–,–,–,–
CC(C)(C)Cc1noc2cc(Nc3n[nH]c4ncccc34)ccc12,–,–,–,–,84%,–,–,–,2820 nM,–,–,–,–
CC(C)(C)Cc1nsc2cc(Nc3n[nH]c4cccnc34)cnc12,–,22100 nM,0.006,0.016,51%,277 mL/min/kg,–,24.7 mL/min/kg,74 nM,–,–,–,–
CC(C)(C)Cc1noc2cc(Nc3n[nH]c4cccnc34)ccc12,542 nM,1100 nM,0.016,0.022,68.9%,86.9 mL/min/kg,84.8%,7.3 mL/min/kg,1300 nM,–,–,43.2 mL/min/kg,1.33 h
c1cnc2c(Nc3ccc4c(C5CC5)nsc4c3)n[nH]c2n1,–,700 nM,0.012,0.008,73%,59.4 mL/min/kg,–,41.2 mL/min/kg,68 nM,–,–,–,–
CCc1nsc2cc(Nc3n[nH]c4ncccc34)ccc12,–,–,–,–,57%,–,–,–,102 nM,–,–,–,–
CC1CCN(C(=O)c2nsc3cc(Nc4n[nH]c5cccnc45)ccc23)CC1,–,–,–,–,80%,–,–,–,398 nM,–,–,–,–
CCc1noc2cc(Nc3n[nH]c4cccnc34)ccc12,–,< 100 nM,0.027,0.037,72%,204 mL/min/kg,–,69.9 mL/min/kg,1350 nM,–,–,–,–

Compound,EC50 [1],IC50 (Cytochrome P450 1A2),fraction unbound at 4 h [2],fraction unbound at 4 h [3],%max [4],CLint scaled at 1 µM [5],%max [6],CLint scaled at 1 µM [7],EC50 [8],Fu ([2]; 4 h),Fu ([3]; 4 h),clearance [9],half-life [10]
c1cnc2c(Nc3ccc4c(C5CCC5)noc4c3)n[nH]c2n1,–,–,–,–,102%,–,–,–,708 nM,–,–,–,–
Cc1noc2c(F)cc(Nc3n[nH]c4nccnc34)cc12,–,–,–,–,70%,–,–,–,22.9 nM,–,–,–,–
CCC(CC)c1noc2cc(Nc3n[nH]c4cccnc34)ccc12,–,1000 nM,0.009,0.019,92%,488 mL/min/kg,–,84.2 mL/min/kg,129 nM,–,–,–,–
CCc1noc2ccc(Nc3n[nH]c4ncccc34)cc12,–,–,–,–,54%,–,–,–,> 10000 nM,–,–,–,–
CC(C)Cc1noc2cc(Nc3n[nH]c4cccnc34)ccc12,–,–,–,–,53%,–,–,–,813 nM,–,–,–,–
CC1CC(C)CN(C(=O)c2nsc3cc(Nc4n[nH]c5cccnc45)ccc23)C1 (stereo not given),–,–,–,–,63%,–,–,–,447 nM,–,–,–,–
CC(C)c1noc2cc(Nc3n[nH]c4cccnc34)ccc12,–,–,–,–,23%,–,–,–,575 nM,–,–,–,–
O=C(c1nsc2cc(Nc3n[nH]c4cccnc34)ccc12)N1CCC(F)(F)C1,–,–,–,–,92%,–,–,–,331 nM,–,–,–,–
c1cnc2c(Nc3ccc4c(C5CCCC5)noc4c3)n[nH]c2c1,680 nM,1200 nM,0.01,0.007,87.6%,398 mL/min/kg,97.9%,30.7 mL/min/kg,723 nM,–,–,62.1 mL/min/kg,1.67 h
O=C(c1nsc2cc(Nc3n[nH]c4cccnc34)ccc12)N1CCOCC1,–,–,0.077,0.059,62%,172 mL/min/kg,–,44.3 mL/min/kg,275 nM,–,–,–,–
c1cnc2[nH]nc(Nc3ccc4c(C5CCCC5)noc4c3)c2c1,–,–,–,–,60%,–,–,–,2400 nM,–,–,–,–
CC(C)(C)Cc1nsc2cc(Nc3n[nH]c4cccnc34)ccc12,–,–,–,–,70%,–,–,–,269 nM,–,–,–,–
Cc1noc2ccc(Nc3n[nH]c4ncc(F)cc34)cc12,190 nM,500 nM,0.054,0.044,54%,39.3 mL/min/kg,121%,23.6 mL/min/kg,219 nM,–,–,–,–
CC(F)(F)c1noc2cc(Nc3n[nH]c4cccnc34)ccc12,1600 nM,500 nM,0.003,0.017,58.8%,11 mL/min/kg,83.8%,24.6 mL/min/kg,678 nM,–,–,27.8 mL/min/kg,1.51 h
CCc1nsc2cc(Nc3n[nH]c4cccnc34)ccc12,–,–,0.035,0.03,77%,127 mL/min/kg,–,35.4 mL/min/kg,40 nM,–,–,–,–
CC1CN(C(=O)c2nsc3cc(Nc4n[nH]c5cccnc45)ccc23)CC(C)O1 (stereo not given),–,–,0.013,0.034,44%,229 mL/min/kg,–,60 mL/min/kg,324 nM,–,–,–,–
CC(C)(C)c1nsc2cc(Nc3n[nH]c4cccnc34)ccc12,–,–,–,–,64%,–,–,–,324 nM,–,–,–,–
c1cnc2c(Nc3ccc4c(C5CCC5)noc4c3)n[nH]c2c1,–,1800 nM,0.026,0.016,88%,1220 mL/min/kg,–,83.2 mL/min/kg,851 nM,–,–,–,–
CCC(CC)c1noc2cc(Nc3n[nH]c4ncccc34)ccc12,–,–,–,–,97%,–,–,–,525 nM,–,–,–,–
